Screening results deposited in PubChem by Broad Institute.
Xi reactivation: activators of X-chromosome reactivation in mouse fibroblasts | 360,000 tested, 0.055% active | AID 743238 | activation, % at 7.58 µM | XiGFP mouse fibroblasts, % GFP-positive cells imaging, 3 d; cells co-treated with 5-aza-dC sensitizer; scaled so ellipticine positive control = 100%;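 active means mean normalized replicate activation at least 10% and every replicate at or above 10%; inconclusive means only one of the two criteria met; inactive means mean below 10% and not all replicates reach 10%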;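 further: 0% = median of on-plate neutral control wells and 100% = ellipticine 6 µM median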
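Schedule: 3 d treatment, 15 min room-temperature fixation; system: 68-5-11 XiGFP fibroblast line; buffer or medium: DMEM plus 5-aza-dC sensitizer; control set: ellipticine 6 µM positive control; compound: one concentration, pinned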
RAD54 inh: blocks human RAD54 Holliday junction branch migration; Q92698; FAM/BHQ fluorescence; inhibition, % at 10.4 µM; 360,000 tested, 0.14% active; AID 602329;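 active means mean normalized replicate activity at least 40 and at least half of replicates scoring 40 or more; inconclusive means only one of the two criteria met; inactive means mean below 40 and under half of replicates reaching 40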;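 further: 0% = median of neutral control wells and 100% = median of positive control wells; inhibitors cause a drop in the FAM fluorescence signal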
AF4-AF9 inh: MLL-AF4/AF9 protein interaction inhibition; P42568; AlphaScreen, biotin-AF4 peptide binding to FLAG-AF9; inhibition, % at 10 µM; 350,000 tested, 0.47% active; AID 651704;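 active means every replicate reaching a set inhibition limit, whatever the replicate mean, cut at about 25% in these data; inconclusive means mean inhibition reaches that limit but some replicates miss it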;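 further: 0% = plate neutral control median and 100% = total signal loss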
Target sequence (P42568 whole entry, looked up): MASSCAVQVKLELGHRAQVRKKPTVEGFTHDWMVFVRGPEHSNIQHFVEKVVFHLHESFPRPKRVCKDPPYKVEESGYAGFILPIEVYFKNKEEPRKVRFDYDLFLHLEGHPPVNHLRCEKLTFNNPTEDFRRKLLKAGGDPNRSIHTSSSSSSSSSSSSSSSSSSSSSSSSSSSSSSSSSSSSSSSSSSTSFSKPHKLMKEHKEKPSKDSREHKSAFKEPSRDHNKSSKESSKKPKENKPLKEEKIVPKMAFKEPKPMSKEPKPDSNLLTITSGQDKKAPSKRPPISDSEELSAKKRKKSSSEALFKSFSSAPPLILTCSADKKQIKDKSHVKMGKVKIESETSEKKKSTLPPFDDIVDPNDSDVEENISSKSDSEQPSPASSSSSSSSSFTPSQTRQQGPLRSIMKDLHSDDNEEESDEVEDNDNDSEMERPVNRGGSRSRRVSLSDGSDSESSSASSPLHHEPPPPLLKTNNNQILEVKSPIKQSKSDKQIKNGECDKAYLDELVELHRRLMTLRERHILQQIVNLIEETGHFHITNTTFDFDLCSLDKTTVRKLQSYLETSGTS
S100A4 MyoIIA: blocks human S100A4 binding to myosin IIA peptide; S100A4/TAMRA-MyoIIA peptide fluorescence polarization; 360,000 tested, 0.14% active; P26447; inhibition, % at 10.7 µM;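 active means mean inhibition of at least 70% across replicates, with every replicate also reaching that level; inconclusive means mean inhibition reaches 70% but some replicates fall short; inactive means mean inhibition below 70%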
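Test system: S100A4 monomer protein; Medium: HEPES pH 7.2 with CaCl2, KCl, NaCl, DTT, Triton; Probe or stimulus: TAMRA-labelled myosin IIA heavy-chain peptide probe, 5 nM; Doses: one dose per compound; Times: polarization read 5 min after assay mix addition, stable 5–60 min; Benchmarks: neutral control DMSO, positive control TFP.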
RAD52 inh: RAD52 (human) annealing inhibition. inhibition, % at 18.7 µM. 360,000 tested, 0.46% active. P43351. recombinant RAD52 DNA annealing, FRET fluorescence;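 active means every replicate showing at least 50% inhibition; inconclusive means mean inhibition at least 50% but not in every replicate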
CASP6 VEID inh: inhibitors of human caspase-6; AID 686996; 350,000 tested, 0.53% active; purified caspase-6, Z-VEID-R110 cleavage fluorescence; inhibition, % at 12.5 µM;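 active means mean inhibition across replicates at least about 35%, with every replicate also reaching that limit, limit read from the data; inconclusive means only one of the two criteria met; inactive means neither criterion met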;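 further: 0% = median of neutral control wells and 100% = no fluorescence left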
Starred values were filed as active, the others as inactive; ? = inconclusive; · = no result shown. Shown are actives, neighbours in structure and some others; about 1.3% of the full set was active somewhere.

SMILES | Xi reactivation | RAD54 inh | AF4-AF9 inh | S100A4 MyoIIA | RAD52 inh | CASP6 VEID inh
C[C@@H]1CN([C@@H](C)CO)C(=O)c2c(c3ccccc3n2C)-c2ccccc2CO[C@@H]1CN(C)Cc1ccccc1C(F)(F)F | 1.8 | · | -9.9 | -22.4 | 13.2 | -0.2
O=C(NC1CCCCC1)N[C@H]1C=C[C@@H](CC(=O)N2CCOCC2)O[C@H]1CO | 0.8 | 0.7 | -0.4 | 1.9 | 20.7 | -6.1
CC(/C=N/Nc1nc2ccccc2[nH]1)=C\c1ccccc1 | 0.3 | · | 10.2 | 5.4 | -11.2 | 35.9*
Cc1ccc(S(=O)(=O)NC[C@H]2CC[C@H]3[C@H](CN3Cc3ccccc3C(=O)O)O2)cc1 | · | · | -3.1 | -9.7 | 0.6 | 0.0
O=C(CNc1cccc(S(=O)(=O)N2CCCC2)c1)Nc1cccc(Br)c1 | 8.3 | 4.6 | -1.2 | 1.8 | -40.6 | 43.8*
Cc1sc(NC(=O)CSc2n[nH]c(N)n2)c(C#N)c1C | 0.3 | 0.4 | 2.0 | -8.1 | -30.7 | 40.2*
C[C@H]1CN([C@@H](C)CO)C(=O)Cc2cc(NS(=O)(=O)c3ccc(Cl)cc3)ccc2O[C@@H]1CN(C)C(=O)NC1CCCCC1 | -0.6 | 1.0 | -1.8 | -7.5 | 13.6 | -0.3
C[C@@H]1CCCCO[C@H](CN(C)Cc2ccc3c(c2)OCO3)[C@H](C)CN([C@@H](C)CO)C(=O)c2cc(NC(=O)Cc3ccccc3)ccc2O1 | 0.3 | 1.0 | · | · | · | ·
Cc1cc(N)n(-c2ccc(Oc3ccccc3)c(S(=O)(=O)O)c2)n1 | 0.0 | · | 1.2 | 0.4 | -24.0 | 38.0*
COc1cc(/C=C2\C(=N)N3N=C(S(C)(=O)=O)SC3=NC2=O)ccc1OC(=O)c1cccs1 | 0.0 | -3.7 | 4.3 | -1.9 | -19.2 | 43.3*
CC(CNC(=O)c1ccc(OC2CCN(Cc3ccccn3)CC2)cc1)c1ccccc1 (stereo not given) | 0.2 | 9.7 | 3.1 | -17.6 | -16.6 | 45.3*
CCOC(=O)C1=C(C)NC(=O)NC1c1ccco1 (stereo not given) | · | · | 2.2 | 9.9 | -12.2 | 46.4*
CCc1nc2c(OCc3ccc(C(=O)OC)cc3)cccn2c1N(C)C(=O)c1ccc(C)cc1 | 0.5 | 3.6 | 2.8 | -3.4 | -46.9 | 38.5*
COc1ccccc1NC(=O)N1CC[C@H]2[C@@H]1c1cc(-c3ccc(F)cc3)ccc1N(C)[C@H]2CO | -0.1 | 0.7 | 1.1 | -10.8 | -10.2 | -1.8
CO[C@@H]1CN(C)C(=O)c2cc(NC(=O)NC(C)C)ccc2OC[C@@H](C)N(S(C)(=O)=O)C[C@@H]1C | 0.2 | · | -8.9 | 5.7 | 7.3 | 2.1
CN(C)CC(=O)N1CCCCN2[C@H](CO)[C@H](c3ccc(/C=C/c4ccccc4)cc3)[C@H]2C1 | 0.4 | 37.8 | 3.5 | -5.2 | 61.6* | 3.7
C[C@@H]1CN([C@H](C)CO)C(=O)c2cc(NS(=O)(=O)c3cn(C)cn3)ccc2O[C@@H]1CN(C)C(=O)Nc1ccccc1 | -0.3 | -6.8 | -2.1 | -11.0 | -8.3 | 0.5
NC1=CC(=O)C(=O)c2ccccc21 | 0.0 | -7.0 | -0.1 | -2.7 | -30.4 | 40.9*
COC(=O)c1c(NC(=O)CSc2n[nH]c(N)n2)sc(C)c1C | · | -10.0 | · | · | · | ·
O=C(C[C@H]1CC[C@@H]2[C@H](COC[C@H](O)CN2C(=O)c2ccc3c(c2)OCO3)O1)NC1CCCC1 | 0.2 | -0.7 | · | · | · | ·
Fc1cccc(NCCc2c[nH]c3ccccc23)n1 | 0.0 | 9.8 | 7.6 | -0.9 | 5.7 | 1.6
O=C(O)c1ccccc1NS(=O)(=O)c1ccc(N/N=C/c2cccc(O)c2O)c([N+](=O)[O-])c1 | -0.1 | 5.3 | 1.1 | -7.7 | -17.3 | 59.9*
